{
  "source": "paper PMC4112965",
  "about": "(Cell reports, 2014)",
  "key": {"adipose tissue": {"tested_on": "adipose tissue", "details": "accompanied by decreased expression of SREBP-1; ref Pereira et al., 2013; cited from earlier work"}, "Rat primary hepatocytes [1]": {"tested_on": "Rat primary hepatocytes", "assay": "qRT-PCR of SREBP-1c target genes in insulin-stimulated rat primary hepatocytes", "format": "cell-based", "in_short": "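Rat primary hepatocytes were isolated, plated, and pre-treated 16 h with DMSO or test compound, then stimulated with insulin or vehicle over a 12 h time course. FASN, GCK and SREBP-1c mRNAs were measured by qRT-PCR, normalised to r36B4, with the vehicle-treated unstimulated group set as 1; n=3, mean ± SEM.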"}, "PASK": {"molecular_target": "PASK (Homo sapiens, UniProt Q96RG2)", "sequence (Q96RG2 whole entry)": "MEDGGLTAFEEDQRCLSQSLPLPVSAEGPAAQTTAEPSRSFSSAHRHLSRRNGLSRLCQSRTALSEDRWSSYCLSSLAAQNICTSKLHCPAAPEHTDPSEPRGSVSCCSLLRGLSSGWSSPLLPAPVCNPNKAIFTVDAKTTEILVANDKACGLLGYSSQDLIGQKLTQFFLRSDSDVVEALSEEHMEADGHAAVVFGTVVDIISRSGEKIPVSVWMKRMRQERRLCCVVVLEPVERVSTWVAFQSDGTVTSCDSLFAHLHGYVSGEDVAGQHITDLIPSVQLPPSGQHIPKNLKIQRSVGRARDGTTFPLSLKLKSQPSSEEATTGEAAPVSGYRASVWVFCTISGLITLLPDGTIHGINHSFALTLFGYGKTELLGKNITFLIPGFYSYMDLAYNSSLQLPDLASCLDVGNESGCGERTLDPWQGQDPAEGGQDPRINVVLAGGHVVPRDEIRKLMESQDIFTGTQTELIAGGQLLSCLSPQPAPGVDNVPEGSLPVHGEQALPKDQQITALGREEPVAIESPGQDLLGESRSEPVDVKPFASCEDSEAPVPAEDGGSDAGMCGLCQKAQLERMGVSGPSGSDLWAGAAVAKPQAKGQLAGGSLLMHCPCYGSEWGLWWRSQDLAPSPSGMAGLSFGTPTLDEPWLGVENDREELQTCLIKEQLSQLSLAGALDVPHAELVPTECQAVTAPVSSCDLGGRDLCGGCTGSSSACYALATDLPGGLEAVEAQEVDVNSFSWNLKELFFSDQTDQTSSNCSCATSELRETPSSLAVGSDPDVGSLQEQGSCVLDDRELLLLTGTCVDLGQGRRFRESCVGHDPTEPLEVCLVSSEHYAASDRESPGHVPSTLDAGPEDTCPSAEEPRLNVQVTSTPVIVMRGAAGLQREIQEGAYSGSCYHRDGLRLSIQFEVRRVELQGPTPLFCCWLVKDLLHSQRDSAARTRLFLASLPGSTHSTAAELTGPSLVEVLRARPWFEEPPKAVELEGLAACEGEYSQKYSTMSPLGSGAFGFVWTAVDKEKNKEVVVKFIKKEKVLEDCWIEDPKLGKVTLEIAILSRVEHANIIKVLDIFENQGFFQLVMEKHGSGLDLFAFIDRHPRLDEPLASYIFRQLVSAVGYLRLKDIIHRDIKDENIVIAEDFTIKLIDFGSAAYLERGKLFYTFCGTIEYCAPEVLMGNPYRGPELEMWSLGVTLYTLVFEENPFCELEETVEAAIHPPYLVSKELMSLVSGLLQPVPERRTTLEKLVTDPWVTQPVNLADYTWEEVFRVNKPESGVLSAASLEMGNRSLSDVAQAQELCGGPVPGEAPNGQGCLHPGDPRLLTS", "assay": "In vitro protein kinase activity assay, purified PASK", "format": "biochemical", "details": "100μM", "in_short": "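Purified PASK kinase activity measured with vehicle or test compound at the indicated concentrations. Activity is expressed as percent of vehicle-treated activity.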"}, "[2]": {"tested_on": "high-fructose diet (HFrD) fed rats", "assay": "High-fructose diet Sprague-Dawley rats, oral dosing once/day for one week", "format": "in vivo"}, "Rat primary hepatocytes [3]": {"tested_on": "Rat primary hepatocytes", "assay": "14C-acetate incorporation into lipids in rat primary hepatocytes", "format": "cell-based", "in_short": "(§1)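 HepG2 cells or rat primary hepatocytes were pre-treated overnight in serum-free medium with vehicle or 10 μM test compound. They then got fresh medium with vehicle or […] test compound plus 100 nM insulin for 6 h, labelled with 10 μCi/ml [1-14C]-acetate for the last 4 h. Lysis was in 0.5% Triton X-100, lipids were extracted with chloroform:methanol 2:1, and the organic phase was scintillation-counted. Counts were normalised to lysate protein; n=3, mean ± SD.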"}, "[4]": {"tested_on": "Akt and S6K phosphorylation", "assay": "Immunoblot of Akt and S6K phosphorylation in response to insulin in HepG2 cells", "format": "cell-based, human", "in_short": "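HepG2 cells received vehicle or graded concentrations of test compound, then 100 nM insulin for 6 h. Cell lysates were immunoblotted for phosphorylation state and abundance of Akt and S6K.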"}, "50 other protein kinases": {"tested_on": "50 other protein kinases", "assay": "In vitro specificity panel of 50 other protein kinases", "format": "biochemical, human", "details": "100μM"}, "SREBP": {"tested_on": "SREBP", "assay": "SRE-driven luciferase", "format": "cell-based, human", "details": "for concentrations giving a significant reduction in SREBP activity: HepG2, SRE-Luc, 100nM insulin 6 h; for effects on cell morphology or growth rate: HepG2 cells, concentrations of the SRE-Luc experiment", "in_short": "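Transfection of HepG2 cells used Lipofectamine LTX, with pSRE-Luc plus CMV-driven Renilla luciferase. Cells were serum-starved overnight with vehicle or graded concentrations of test compound, then stimulated with 100 nM insulin for 6 h. Firefly and Renilla luciferase were read by dual-reporter assay. Data were normalised to vehicle-treated samples; n=3, mean ± SD.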"}, "SREBP-1c maturation": {"tested_on": "SREBP-1c maturation", "assay": "Immunoblot of precursor and mature SREBP-1c in HepG2 cells", "format": "cell-based, human", "in_short": "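HepG2 cells expressing GFP or 3xFlag-tagged precursor SREBP-1a or SREBP-1c were treated with test compound (30 and 50 μM), then 100 nM insulin for 6 h. Whole-cell lysate and nuclear extract were immunoblotted for precursor and mature SREBP-1c, and the mature:precursor ratio was determined.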"}, "HepG2 cells": {"tested_on": "HepG2 cells", "assay": "14C-acetate incorporation into lipid", "format": "cell-based, human", "details": "10 μM, HepG2, 14C-acetate", "in_short": "as §1"}, "[5]": {"assay": "In vivo pharmacologic and pharmacokinetic properties"}, "casein kinase 2α": {"tested_on": "casein kinase 2α", "assay": "In vitro protein kinase activity assay, casein kinase 2α", "format": "biochemical, human", "details": "PASK vs casein kinase 2α2"}, "HFrD-fed rats": {"tested_on": "HFrD-fed rats", "assay": "High-fructose diet Sprague-Dawley rats, oral dosing once/day for 90 days", "format": "in vivo, rat"}, "[6]": {"tested_on": "SREBP-1 maturation in liver", "assay": "High-fat and high-fructose diet rats, liver SREBP-1 maturation immunoblot", "format": "in vivo, rat", "details": "10, 30 and 100 mg/kg; treated for the last 3 weeks of 18 weeks diet", "in_short": "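Rats were fed a high-fat plus high-fructose diet for 18 weeks and dosed once daily by oral gavage with vehicle or test compound over the final 3 weeks. Vehicle was 0.5% methylcellulose, 0.025% Tween-80 in water, with compound ground to a suspension. Animals were fasted 24 h and refed 12 h. Whole liver lysate and nuclear extract were immunoblotted for precursor and mature SREBP-1 plus control proteins.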"}},
  "data": [
    {"smiles": "CO[C@H]1C[C@@H]2CC[C@@H](C)[C@@](O)(O2)C(=O)C(=O)N2CCCC[C@H]2C(=O)O[C@H]([C@H](C)C[C@@H]2CC[C@@H](O)[C@H](OC)C2)CC(=O)[C@H](C)/C=C(\\C)[C@@H](O)[C@@H](OC)C(=O)[C@H](C)C[C@H](C)/C=C/C=C/C=C/1C", "note": "[rapamycin]", "values": [
      {"measurement": "lipogenesis in adipose tissue", "setting": "adipose tissue", "result": "decreased lipogenesis"}
    ]},
    {"smiles": "C[C@H]1CCCN1c1nc2cc(C(=O)O)ccc2nc1-c1ccc(F)cc1", "note": "[BioE-1197]", "values": [
      {"measurement": "mRNA encoding SREBP-1c", "setting": "Rat primary hepatocytes [1]; basal and insulin-stimulated conditions", "result": "significant decrease"},
      {"measurement": "insulin-induced increase in FASN and GCK mRNAs", "setting": "Rat primary hepatocytes [1]; pre-treated 16 h, insulin over 12 h timecourse", "result": "either blunted or abolished"},
      {"measurement": "PASK activity at extremely high concentration", "setting": "PASK", "result": "essentially completely inactivated"},
      {"measurement": "hepatic expression of the gene encoding HMG-CoA reductase", "setting": "[2]; oral once/day, one week", "result": "significantly decreased"},
      {"measurement": "insulin-induced increase in lipogenesis (14C-acetate incorporation into lipids)", "setting": "Rat primary hepatocytes [3]", "result": "completely abolished"},
      {"measurement": "phosphorylation of Akt or S6K in response to insulin", "setting": "[4]", "result": "neither compound impaired"},
      {"measurement": "activity of the majority of the 50 kinases", "setting": "50 other protein kinases", "result": "either unaffected or only modestly inhibited"},
      {"measurement": "number of other kinases substantially inhibited", "setting": "50 other protein kinases; of 50 kinases other than PASK", "result": 8},
      {"measurement": "concentrations giving a significant reduction in SREBP activity", "setting": "SREBP", "result": "> 3", "unit": "µM"},
      {"measurement": "effects on cell morphology or growth rate", "setting": "SREBP", "result": "without any observable effects"},
      {"measurement": "suppression of SREBP-1c maturation compared with BioE-1428", "setting": "SREBP-1c maturation; quantified over five independent experiments", "result": "significantly more efficacious"},
      {"measurement": "decrease in 14C incorporation into lipids", "setting": "HepG2 cells", "result": "~ 60%"}
    ]},
    {"smiles": "CC(C)N(C)c1nc2cc(C(=O)O)ccc2nc1-c1ccc(F)cc1", "note": "[BioE-1115]", "values": [
      {"measurement": "in vivo pharmacologic and pharmacokinetic properties relative to BioE-1197", "setting": "[5]", "result": "more favorable"},
      {"measurement": "hepatic expression of SREBP-1c target genes", "setting": "[2]; 1 or 3 mg/kg oral once/day, one week", "result": "no difference from vehicle-treated rats"},
      {"measurement": "hepatic expression of Gpat1, Fasn and all other SREBP-1c target genes analyzed", "setting": "[2]; 10, 30 and 100 mg/kg oral once/day, one week", "result": "dose-dependent suppression"},
      {"measurement": "HOMA-IR", "setting": "[2]; calculated measure of insulin resistance", "result": "decreased in a dose-dependent manner"},
      {"measurement": "hepatic SREBP-1c and SREBP-1a mRNA", "setting": "[2]; highest doses", "result": "modestly decreased"},
      {"measurement": "body weight", "setting": "[2]; oral once/day, one week", "result": "Neither dose of BioE-1115 caused a significant change"},
      {"measurement": "hepatic TAG", "setting": "[2]; oral once/day, one week", "result": "decrease"},
      {"measurement": "hepatic expression of HMG-CoA synthase 1 and SREBP-2", "setting": "[2]; oral once/day, one week", "result": "induced in a dose-dependent manner"},
      {"measurement": "liver weight", "setting": "[2]; oral once/day, one week", "result": "Neither dose of BioE-1115 caused a significant change"},
      {"measurement": "serum TAG", "setting": "[2]; oral once/day, one week", "result": "decreased in a dose-dependent manner"},
      {"measurement": "serum cholesterol", "setting": "[2]; oral once/day, one week", "result": "basically unaffected"},
      {"measurement": "serum glucose", "setting": "[2]; oral once/day, one week", "result": "significant decrease"},
      {"measurement": "serum insulin levels", "setting": "[2]; oral once/day, one week", "result": "slightly lower"},
      {"measurement": "fold more potent as an inhibitor of PASK than of casein kinase 2α2", "setting": "casein kinase 2α", "result": "roughly 2500 fold"},
      {"measurement": "phosphorylation of Akt or S6K in response to insulin", "setting": "[4]", "result": "neither compound impaired"},
      {"measurement": "hepatic Fasn and Acc1 expression", "setting": "HFrD-fed rats; 3 mg/kg, 90 days", "result": "significantly suppressed"},
      {"measurement": "hepatic Fasn and Acc1 expression", "setting": "HFrD-fed rats; 10, 30 and 100 mg/kg, 90 days", "result": "restored to that in normal chow fed animals"},
      {"measurement": "serum glucose levels as measured by glycated hemoglobin (HbA1c)", "setting": "HFrD-fed rats; 90-day study", "result": "decreased"},
      {"measurement": "expression of SREBP-1c or its target genes in abdominal fat", "setting": "HFrD-fed rats; 90 days", "result": "no significant differences"},
      {"measurement": "expression of SREBP-1c or its target genes in gastrocnemius muscle", "setting": "HFrD-fed rats; 90 days", "result": "no significant differences"},
      {"measurement": "body weight", "setting": "HFrD-fed rats; after 51 days of dosing", "result": "no drug-dependent difference"},
      {"measurement": "body weight", "setting": "HFrD-fed rats; after 90 days of dosing", "result": "no drug-dependent difference"},
      {"measurement": "serum triglycerides", "setting": "HFrD-fed rats; after 90 days of treatment", "result": "significant dose-responsive decrease"},
      {"measurement": "overt toxicity upon extended treatment", "setting": "HFrD-fed rats; doses 10–30 fold higher than those required for significant effects on lipogenic gene expression and serum triglycerides", "result": "no overt toxicity"},
      {"measurement": "serum triglycerides", "setting": "HFrD-fed rats; interim timepoint of 45 days", "result": "significant dose-responsive decrease"},
      {"measurement": "concentrations giving a significant reduction in SREBP activity", "setting": "SREBP", "result": "above 10 μM"},
      {"measurement": "effects on cell morphology or growth rate", "setting": "SREBP", "result": "without any observable effects"},
      {"measurement": "SREBP-1c maturation (mature:precursor SREBP-1c ratio)", "setting": "SREBP-1c maturation; 30 and 50μM", "result": "suppressed"},
      {"measurement": "SREBP-1 maturation in liver", "setting": "[6]", "result": "suppressed"}
    ]}
  ]
}
